Results on 38 variants are retold here after the RNAGym collection of RNA variant scans (doi:10.1038/s41586-018-0170-7).

The labels stand for the following.
B1: tRNA (parent)
chain: GUUCCGUUGGCGUAAUGGUAACGCGUCUCCCUCCUAAGGAGAAGACUGCGGGUUCGAGUCCCGUACGGAACG

Variants of B1 are the subject of this series. Kind of series: yeast fitness, log relative to wild type (ln ratio); higher = fitter; tRNA-Arg(CCU), competitive growth, 37 C, 1 M NaCl. In outline: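 A combinatorial tRNA-Arg(CCU) variant library was carried on a HIS3 centromeric plasmid in BY4742 lacking the chromosomal gene, from two independent transformations. Pools grew 4 generations in SC-HIS at 30 °C, then ~6.5 generations (~26.5 h) in SC-HIS 1M NaCl at 37 °C, with three outputs per input. Variants were counted by 125 bp paired-end Illumina sequencing. Fitness is ln of each genotype's generations (OD-scaled log2 output/input frequency, inverse-variance weighted across replicates) over the wild-type's.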
In the case of GCUCCAUUGGCGUAAUGGUAACGCGUCUCCCUCCUAAGGAGACGAUUGCGGGUUCGAGUCCCGUACGGAGUG, the “yeast fitness (ln)” value is -0.112.

Take GCUCCAUUGGCGUAAUGGUAACGCGUCUCCCUCCUAAGGAGACGACUGCGGGUUCGAGUCCCGUACGGAUCG: the “yeast fitness (ln)” value was -0.0469.

As for GCUCCAUUGGCGUAAUGGUAACGCGUCUCCCUCCUAAGGAGACGACUGCGGGUUCGAGUCCCGUACGGAGCG, the “yeast fitness (ln)” value was -0.231.

Turning to GCUCCGUUGGCGUAAUGGUAACGCGUCUCCCUCCUAAGGAGAAGACUGCGGGUUCGAGUCCCGUAUGGAGCG, the “yeast fitness (ln)” value is -0.00448.

For the variant GCUCCGUUGGCGUAAUGGUAACGCGUCUCCCUCCUAAGGAGAAGACUGCGGGUUCGAGUCCCGUAUGGAUCG, the “yeast fitness (ln)” value was -0.0706.

For GCUCCAUUGGCGUAAUGGUAACGCGUCUCCCUCCUAAGGAGAAGACUGCGGGUUCGAGUCCCGUACGGAACG, the “yeast fitness (ln)” value worked out at 0.0247.

Turning to GCUCCAUUGGCGUAAUGGUAACGCGUCUCCCUCCUAAGGAGACGACUGCGGGUUCGAGUCCCGUACGGAACG, the “yeast fitness (ln)” value is -0.0449.

On to GCUCCAUUGGCGUAAUGGUAACGCGUCUCCCUCCUAAGGAGACGAUUGCGGGUUCGAGUCCCGUAAGGAUUG, for which the “yeast fitness (ln)” value was -0.0318.

Regarding GCUCCAUUGGCGUAAUGGUAACGCGUCUCCCUCCUAAGGAGACGACUGCGGGUUCGAGUCCCGUACGGGUUG, the “yeast fitness (ln)” value is -0.279.

Take GCUCCGUUGGCGUAAUGGUAACGCGUCUCCCUCCUAAGGAGAAGACUGCGGGUUCGAGUCCCGUAUGGGAUG: the “yeast fitness (ln)” value is -0.311.

For the variant GCUCCGUUGGCGUAAUGGUAACGCGUCUCCCUCCUAAGGAGAAGACUGCGGGUUCGAGUCCCGUAUGGAUUG, the “yeast fitness (ln)” value is -0.152.

For the variant GCUCCAUUGGCGUAAUGGUAACGCGUCUCCCUCCUAAGGAGACGACUGCGGGUUCGAGUCCCGUACGGGGCG, the “yeast fitness (ln)” value is -0.0768.

For the variant GCUCCAUUGGCGUAAUGGUAACGCGUCUCCCUCCUAAGGAGACGACUGCGGGUUCGAGUCCCGUACGGGUCG, the “yeast fitness (ln)” value was -0.0661.

Consider GCUCCAUUGGCGUAAUGGUAACGCGUCUCCCUCCUAAGGAGACGAUUGCGGGUUCGAGUCCCGUACGGGGUG, for which the “yeast fitness (ln)” value was -0.101.

On to GCUCCGUUGGCGUAAUGGUAACGCGUCUCCCUCCUAAGGAGAAGACUGCGGGUUCGAGUCCCGUAUGGGGUG, for which the “yeast fitness (ln)” value is -0.101.

As for GCUCCAUUGGCGUAAUGGUAACGCGUCUCCCUCCUAAGGAGACGAUUGCGGGUUCGAGUCCCGUACGGAUCG, the “yeast fitness (ln)” value is -0.0234.

Consider GCUCCAUUGGCGUAAUGGUAACGCGUCUCCCUCCUAAGGAGACGAUUGCGGGUUCGAGUCCCGUACGGAGCG, for which the “yeast fitness (ln)” value was -0.0922.

For the variant GCUCCAUUGGCGUAAUGGUAACGCGUCUCCCUCCUAAGGAGACGAUUGCGGGUUCGAGUCCCGUACGGGGCG, the “yeast fitness (ln)” value is -0.241.

Turning to GCUCCAUUGGCGUAAUGGUAACGCGUCUCCCUCCUAAGGAGACGAUUGCGGGUUCGAGUCCCGUACGGGUCG, the “yeast fitness (ln)” value is -0.0634.

Turning to GCUCCAUUGGCGUAAUGGUAACGCGUCUCCCUCCUAAGGAGACGAUUGCGGGUUCGAGUCCCGUAAGGAGUG, the “yeast fitness (ln)” value is -0.108.

For GCUCCGUUGGCGUAAUGGUAACGCGUCUCCCUCCUAAGGAGAAGACUGCGGGUUCGAGUCCCGUACGGAAUG, the “yeast fitness (ln)” value is -0.101.

On to GCUCCGUUGGCGUAAUGGUAACGCGUCUCCCUCCUAAGGAGAAGACUGCGGGUUCGAGUCCCGUAUGGGUUG, for which the “yeast fitness (ln)” value was -0.404.

Regarding GCUCCAUUGGCGUAAUGGUAACGCGUCUCCCUCCUAAGGAGACGACUGCGGGUUCGAGUCCCGUACGGAUUG, the “yeast fitness (ln)” value was -0.126.

Regarding GCUCCGUUGGCGUAAUGGUAACGCGUCUCCCUCCUAAGGAGAAGACUGCGGGUUCGAGUCCCGUAUGGAGUG, the “yeast fitness (ln)” value was -0.0234.

In the case of GCUCCAUUGGCGUAAUGGUAACGCGUCUCCCUCCUAAGGAGACGACUGCGGGUUCGAGUCCCGUACGGGGUG, the “yeast fitness (ln)” value is -0.153.

Regarding GCUCCAUUGGCGUAAUGGUAACGCGUCUCCCUCCUAAGGAGACGAUUGCGGGUUCGAGUCCCGUACGGAUUG, the “yeast fitness (ln)” value was -0.09.

With GCUCCAUUGGCGUAAUGGUAACGCGUCUCCCUCCUAAGGAGACGACUGCGGGUUCGAGUCCCGUACGGAGUG, the “yeast fitness (ln)” value is -0.129.

As to GCUCCAUUGGCGUAAUGGUAACGCGUCUCCCUCCUAAGGAGACGAUUGCGGGUUCGAGUCCCGUACGGGAUG, the “yeast fitness (ln)” value was -0.0945.

As to GCUCCAUUGGCGUAAUGGUAACGCGUCUCCCUCCUAAGGAGACGAUUGCGGGUUCGAGUCCCGUAAGGGGUG, the “yeast fitness (ln)” value was -0.112.

Consider GCUCCAUUGGCGUAAUGGUAACGCGUCUCCCUCCUAAGGAGACGAUUGCGGGUUCGAGUCCCGUACGGAACG, for which the “yeast fitness (ln)” value was -0.0201.

With GCUCCGUUGGCGUAAUGGUAACGCGUCUCCCUCCUAAGGAGAAGACUGCGGGUUCGAGUCCCGUAUGGAAUG, the “yeast fitness (ln)” value is -0.0912.

Take GCUCCAUUGGCGUAAUGGUAACGCGUCUCCCUCCUAAGGAGACGAUUGCGGGUUCGAGUCCCGUACGGGUUG: the “yeast fitness (ln)” value is -0.399.

As to GCUCCAUUGGCGUAAUGGUAACGCGUCUCCCUCCUAAGGAGACGAUUGCGGGUUCGAGUCCCGUAAGGAAUG, the “yeast fitness (ln)” value is -0.127.

In the case of GCUCCAUUGGCGUAAUGGUAACGCGUCUCCCUCCUAAGGAGACGAUUGCGGGUUCGAGUCCCGUAAGGAUCG, the “yeast fitness (ln)” value was -0.0148.

Turning to GCUCCAUUGGCGUAAUGGUAACGCGUCUCCCUCCUAAGGAGACGAUUGCGGGUUCGAGUCCCGUAAGGAGCG, the “yeast fitness (ln)” value is -0.123.

In the case of GCUCCAUUGGCGUAAUGGUAACGCGUCUCCCUCCUAAGGAGACGAUUGCGGGUUCGAGUCCCGUAAGGAACG, the “yeast fitness (ln)” value is -0.2.

On to GCUCCAUUGGCGUAAUGGUAACGCGUCUCCCUCCUAAGGAGACGACUGCGGGUUCGAGUCCCGUACGGGAUG, for which the “yeast fitness (ln)” value is -0.179.

In the case of GCUCCGUUGGCGUAAUGGUAACGCGUCUCCCUCCUAAGGAGAAGACUGCGGGUUCGAGUCCCGUAUGGGUCG, the “yeast fitness (ln)” value was -0.0622.
